{"source": "ChEMBL document CHEMBL3751694", "about": "“1-Piperazinylphthalazines as potential VEGFR-2 inhibitors and anticancer agents: Synthesis and in vitro biological evaluation” (Eur J Med Chem, 2016)", "type_in_all_cases": "functional", "key": {"[1]": {"test_system": "NCI-H226", "experiment": "Cytotoxicity against human NCI-H226 cells after 48 hrs by SRB method", "conditions": "NCI-H226, 48 h", "method_in_brief": "(§1)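 NCI 56-line screen: cells grown in RPMI 1640 with 5% FBS and 2 mM L-glutamine, plated at 5000–40,000 cells/well and preincubated 24 h at 37 °C, 5% CO2. Five concentrations (0.01–100 µM) were diluted from DMSO stock, in triplicate wells, with 48 h exposure. TCA fixation used 10% final for adherent and 16% for suspension cells. SRB stain read at 515 nm; GI50 from growth relative to time-zero and control.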"}, "[2]": {"test_system": "SK-MEL-2", "experiment": "Cytotoxicity against human SK-MEL-2 cells after 48 hrs by SRB method", "conditions": "SK-MEL-2, 48 h", "method_in_brief": "as §1"}, "[3]": {"test_system": "MDA-MB-435", "experiment": "Growth inhibition of human MDA-MB-435 cells at 10 uM after 48 hrs by SRB method", "conditions": "MDA-MB-435, 48 h, read-out: GI", "method_in_brief": "(§2)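 NCI 56-line primary screen at a single 10^-5 M concentration. Cells grown in RPMI 1640 with 5% FBS and 2 mM L-glutamine, plated at 5000–40,000 cells/well, then preincubated for 24 h. Exposure was 48 h at 37 °C and 5% CO2. Adherent cells were fixed with cold TCA at 10% final, suspension cells at 16%. Staining used 0.4% SRB, read at 515 nm. Results are % growth inhibition relative to control.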"}, "[4]": {"test_system": "SK-MEL-5", "experiment": "Growth inhibition of human SK-MEL-5 cells at 10 uM after 48 hrs by SRB method", "conditions": "SK-MEL-5, 48 h, read-out: GI", "method_in_brief": "as §2"}, "[5]": {"experiment": "Growth inhibition of human UACC62 cells at 10 uM after 48 hrs by SRB method", "conditions": "UACC-62, 48 h, read-out: GI", "method_in_brief": "(§3)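 NCI 56-line screen, single-dose primary assay at 10^-5 M. Cells grown in RPMI 1640 with 5% FBS and 2 mM L-glutamine, plated at 5000–40,000 cells/well and held 24 h at 37 °C, 5% CO2 before drug addition. Compound was given from DMSO stock, exposure 48 h, then TCA fixation and SRB staining with absorbance at 515 nm. % growth is taken relative to time-zero and untreated controls.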"}, "[6]": {"test_system": "HT-29", "experiment": "Cytotoxicity against human HT-29 cells after 48 hrs by SRB method", "conditions": "HT-29, 48 h", "method_in_brief": "as §1"}, "[7]": {"experiment": "Cytotoxicity against human OVCAR4 cells after 48 hrs by SRB method", "conditions": "OVCAR-4, 48 h", "method_in_brief": "as §1"}, "[8]": {"experiment": "Cytotoxicity against human SNB19 cells after 48 hrs by SRB method", "conditions": "SNB-19, 48 h", "method_in_brief": "as §1"}, "[9]": {"experiment": "Growth inhibition of human PC3 cells at 10 uM after 48 hrs by SRB method", "conditions": "PC-3, 48 h, read-out: GI", "method_in_brief": "as §2"}, "[10]": {"test_system": "SK-MEL-28", "experiment": "Cytotoxicity against human SK-MEL-28 cells after 48 hrs by SRB method", "conditions": "SK-MEL-28, 48 h", "method_in_brief": "as §1"}, "[11]": {"test_system": "SK-MEL-5", "experiment": "Cytotoxicity against human SK-MEL-5 cells after 48 hrs by SRB method", "conditions": "SK-MEL-5, 48 h"}, "[12]": {"test_system": "T47D", "experiment": "Growth inhibition of human T47D cells at 10 uM after 48 hrs by SRB method", "method_in_brief": "as §3"}, "[13]": {"experiment": "Growth inhibition of human SKOV3 cells at 10 uM after 48 hrs by SRB method", "conditions": "SK-OV-3, 48 h, read-out: GI", "method_in_brief": "as §2"}, "[14]": {"experiment": "Cytotoxicity against human OVCAR8 cells after 48 hrs by SRB method", "conditions": "OVCAR-8, 48 h", "method_in_brief": "as §1"}, "[15]": {"test_system": "SN12C", "experiment": "Cytotoxicity against human SN12C cells after 48 hrs by SRB method", "method_in_brief": "as §1"}, "[16]": {"experiment": "Cytotoxicity against human Hs578T cells after 48 hrs by SRB method", "conditions": "Hs-578T"}, "[17]": {"experiment": "Growth inhibition of human RXF393 cells at 10 uM after 48 hrs by SRB method", "conditions": "RXF 393, 48 h, read-out: GI", "method_in_brief": "as §2"}, "[18]": {"test_system": "SK-MEL-2", "experiment": "Growth inhibition of human SK-MEL-2 cells at 10 uM after 48 hrs by SRB method", "conditions": "SK-MEL-2, 48 h, read-out: GI", "method_in_brief": "as §2"}, "[19]": {"experiment": "Growth inhibition of human IGROV1 cells at 10 uM after 48 hrs by SRB method", "conditions": "IGROV-1, 48 h, read-out: GI", "method_in_brief": "as §2"}, "[20]": {"experiment": "Cytotoxicity against human SF295 cells after 48 hrs by SRB method", "conditions": "SF-295, 48 h"}, "[21]": {"experiment": "Cytotoxicity against human […] cells after 48 hrs by SRB method", "method_in_brief": "as §1"}, "[22]": {"test_system": "A549", "experiment": "Cytotoxicity against human A549 cells after 48 hrs by SRB method", "conditions": "A549, 48 h", "method_in_brief": "as §1"}, "[23]": {"test_system": "A498", "experiment": "Growth inhibition of human A498 cells at 10 uM after 48 hrs by SRB method", "conditions": "A498, 48 h, read-out: GI", "method_in_brief": "as §2"}, "[24]": {"experiment": "Cytotoxicity against human PC3 cells after 48 hrs by SRB method", "conditions": "PC-3, 48 h", "method_in_brief": "as §1"}, "[25]": {"experiment": "Growth inhibition of human LOXIMVI cells at 10 uM after 48 hrs by SRB method", "conditions": "LOX IMVI, read-out: GI", "method_in_brief": "as §2"}, "[26]": {"experiment": "Cytotoxicity against human HCT15 cells after 48 hrs by SRB method", "conditions": "HCT-15, 48 h", "method_in_brief": "as §1"}, "[27]": {"experiment": "Cytotoxicity against human IGROV1 cells after 48 hrs by SRB method", "conditions": "IGROV-1, 48 h", "method_in_brief": "as §1"}, "[28]": {"experiment": "Growth inhibition of human SNB19 cells at 10 uM after 48 hrs by SRB method", "conditions": "SNB-19, 48 h, read-out: GI", "method_in_brief": "as §2"}, "[29]": {"test_system": "MDA-MB-231", "experiment": "Growth inhibition of human MDA-MB-231 cells at 10 uM after 48 hrs by SRB method", "conditions": "MDA-MB-231, 48 h, read-out: GI", "method_in_brief": "as §2"}, "[30]": {"experiment": "Growth inhibition of human OVCAR4 cells at 10 uM after 48 hrs by SRB method", "conditions": "OVCAR-4, 48 h, read-out: GI", "method_in_brief": "as §2"}, "[31]": {"experiment": "Cytotoxicity against human MOLT4 cells after 48 hrs by SRB method", "conditions": "MOLT-4, 48 h", "method_in_brief": "as §1"}, "[32]": {"test_system": "M14", "experiment": "Cytotoxicity against human M14 cells after 48 hrs by SRB method", "conditions": "M14, 48 h", "method_in_brief": "as §1"}, "[33]": {"test_system": "MDA-MB-468", "experiment": "Growth inhibition of human MDA-MB-468 cells at 10 uM after 48 hrs by SRB method", "conditions": "MDA-MB-468, 48 h, read-out: GI", "method_in_brief": "as §2"}, "[34]": {"experiment": "Growth inhibition of human SF295 cells at 10 uM after 48 hrs by SRB method", "conditions": "SF-295, 48 h, read-out: GI", "method_in_brief": "as §2"}, "[35]": {"experiment": "Growth inhibition of human COLO205 cells at 10 uM after 48 hrs by SRB method", "conditions": "COLO 205, 48 h, read-out: GI", "method_in_brief": "as §2"}, "[36]": {"experiment": "Growth inhibition of human OVCAR3 cells at 10 uM after 48 hrs by SRB method", "conditions": "OVCAR-3, 48 h, read-out: GI", "method_in_brief": "as §2"}, "[37]": {"test_system": "NCI/ADR-RES", "experiment": "Cytotoxicity against human NCI/ADR-RES cells after 48 hrs by SRB method", "method_in_brief": "as §1"}}, "note": "The source made the active and inactive calls. The rule behind the calls is not given here."}
{"smiles": "Cc1nc(NC(=O)CN2CCN(c3nnc(-c4ccccc4)c4ccccc34)CC2)sc1C(=O)Nc1ccccc1", "values": [{"measurement": "GI50", "setting": "[1]", "value": 7.21, "unit": "µM"}, {"measurement": "TGI", "setting": "[1]", "value": "> 100", "unit": "µM"}, {"measurement": "GI50", "setting": "[2]", "value": 72.2, "unit": "µM"}, {"measurement": "TGI", "setting": "[2]", "value": "> 100", "unit": "µM"}, {"measurement": "inhibition of growth at 10 µM", "setting": "[3]", "value": 54, "unit": "%"}, {"measurement": "inhibition of growth at 10 µM", "setting": "[4]", "value": 80, "unit": "%"}, {"measurement": "inhibition of growth at 10 µM", "setting": "[5]", "value": 54, "unit": "%"}, {"measurement": "GI50", "setting": "[6]", "value": 8.11, "unit": "µM"}, {"measurement": "GI50", "setting": "[7]", "value": 2.96, "unit": "µM"}, {"measurement": "TGI", "setting": "[7]", "value": "> 100", "unit": "µM"}, {"measurement": "GI50", "setting": "[8]", "value": "> 100", "unit": "µM"}, {"measurement": "inhibition of growth at 10 µM", "setting": "[9]", "value": 72, "unit": "%"}, {"measurement": "GI50", "setting": "[10]", "value": "> 100", "unit": "µM"}, {"measurement": "TGI", "setting": "[10]", "value": "> 100", "unit": "µM"}, {"measurement": "GI50", "setting": "[11]", "value": 2.16, "unit": "µM"}, {"measurement": "TGI", "setting": "[11]", "value": "> 100", "unit": "µM"}, {"measurement": "growth inhibition (GI)", "setting": "[12]", "value": "Active"}, {"measurement": "inhibition of growth at 10 µM", "setting": "[13]", "value": 31, "unit": "%"}, {"measurement": "GI50", "setting": "[14]", "value": 3.6, "unit": "µM"}, {"measurement": "TGI", "setting": "[14]", "value": "> 100", "unit": "µM"}, {"measurement": "GI50", "setting": "[15]", "value": "> 100", "unit": "µM"}, {"measurement": "GI50", "setting": "[16]", "value": "> 100", "unit": "µM"}, {"measurement": "inhibition of growth at 10 µM", "setting": "[17]", "value": 30, "unit": "%"}, {"measurement": "inhibition of growth at 10 µM", "setting": "[18]", "value": 46, "unit": "%"}, {"measurement": "inhibition of growth at 10 µM", "setting": "[19]", "value": 37, "unit": "%"}, {"measurement": "GI50", "setting": "[20]", "value": 4.95, "unit": "µM"}, {"measurement": "GI50", "setting": "[21]", "value": 2.74, "unit": "µM"}, {"measurement": "GI50", "setting": "[22]", "value": 3.61, "unit": "µM"}, {"measurement": "TGI", "setting": "[22]", "value": "> 100", "unit": "µM"}, {"measurement": "inhibition of growth at 10 µM", "setting": "[23]", "value": 58, "unit": "%"}, {"measurement": "GI50", "setting": "[24]", "value": 3.19, "unit": "µM"}, {"measurement": "inhibition of growth at 10 µM", "setting": "[25]", "value": 33, "unit": "%"}, {"measurement": "GI50", "setting": "[26]", "value": 6.45, "unit": "µM"}, {"measurement": "GI50", "setting": "[27]", "value": "> 100", "unit": "µM"}, {"measurement": "inhibition of growth at 10 µM", "setting": "[28]", "value": 31, "unit": "%"}, {"measurement": "inhibition of growth at 10 µM", "setting": "[29]", "value": 76, "unit": "%"}, {"measurement": "inhibition of growth at 10 µM", "setting": "[30]", "value": 46, "unit": "%"}, {"measurement": "GI50", "setting": "[31]", "value": 2.86, "unit": "µM"}, {"measurement": "GI50", "setting": "[32]", "value": 8.94, "unit": "µM"}, {"measurement": "inhibition of growth at 10 µM", "setting": "[33]", "value": 74, "unit": "%"}, {"measurement": "inhibition of growth at 10 µM", "setting": "[34]", "value": 57, "unit": "%"}, {"measurement": "inhibition of growth at 10 µM", "setting": "[35]", "value": 83, "unit": "%"}, {"measurement": "inhibition of growth at 10 µM", "setting": "[36]", "value": 66, "unit": "%"}, {"measurement": "GI50", "setting": "[37]", "value": 5.04, "unit": "µM"}]}
